In ChEMBL document CHEMBL3792364, “Identification and biological activity of 6-alkyl-substituted 3-methyl-pyridine-2-carbonyl amino dimethyl-benzoic acid EP4 antagonists” (Bioorg Med Chem Lett, 2016) one finds IC50 data, which are given here for two compounds.

For test [1], the target named is T1, Prostaglandin E2 receptor EP4 subtype (Homo sapiens, UniProt P35408). The test can be described thus: Antagonist activity against EP4 in human whole blood assessed as reversal of PGE2-mediated suppression of LPS-induced TNF-alpha production preincubated for 30 mins followed by LPS stimulation measured after 20 to 24 hrs by enzyme immunoassay. The test is classed as tissue-based. A digest of the protocol:
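Pooled blood from donors free of NSAIDs or celecoxib for 48 h and of glucocorticoids for 2 weeks. Blood pretreated 30 min at 37 °C, 5% CO2 with compound in DMSO (7-point curve, triplicate). LPS […] ± 10 nM PGE2 (final) added, then incubated 20–24 h. Plasma TNFα read at A450-A650. IC50 from sigmoidal nonlinear fit; geometric mean of independent runs.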

Test [2] addresses T1, Prostaglandin E2 receptor EP4 subtype. The test can be described thus: Antagonist activity against human EP4 expressed in HEK293 cells assessed as inhibition of PGE2-stimulated production of cAMP incubated for 20 mins by HTRF assay. In kind it is functional, cell-based. On the technique in general: In TR-FRET formats the signal depends on donor and acceptor labels being close together.

Each structure is given as a SMILES string.

T1 sequence (P35408 whole entry): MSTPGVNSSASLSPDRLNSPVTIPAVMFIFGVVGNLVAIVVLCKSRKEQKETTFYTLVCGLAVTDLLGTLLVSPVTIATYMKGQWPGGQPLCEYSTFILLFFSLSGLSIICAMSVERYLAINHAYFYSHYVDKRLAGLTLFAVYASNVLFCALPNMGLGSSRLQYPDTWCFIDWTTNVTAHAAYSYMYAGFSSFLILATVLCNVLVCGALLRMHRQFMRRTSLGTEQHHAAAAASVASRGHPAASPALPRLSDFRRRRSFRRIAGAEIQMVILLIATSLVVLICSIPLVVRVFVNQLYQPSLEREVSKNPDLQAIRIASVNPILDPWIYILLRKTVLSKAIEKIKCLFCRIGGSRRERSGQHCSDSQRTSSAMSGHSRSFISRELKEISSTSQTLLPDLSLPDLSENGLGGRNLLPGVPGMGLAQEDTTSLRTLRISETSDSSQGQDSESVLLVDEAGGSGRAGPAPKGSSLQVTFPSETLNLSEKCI

Usually IC50 stands for the concentration needed to halve the response being measured. Take `Cc1ccc(N2CCCC(CO)C2)nc1C(=O)Nc1c(C)cc(C(=O)O)cc1C` (stereo not drawn): the values for the IC50 in test [1] and in test [2] were 1.45 µM and 0.0165 µM, respectively.

`Cc1ccc(N2CCC(CO)C2)nc1C(=O)Nc1c(C)cc(C(=O)O)cc1C` (stereo not drawn): the IC50 in test [2] is 0.084 µM.
